Screening results: PubChem, several laboratories
APP 5'UTR act = APP 5'UTR luciferase reporter activation. hit rate 1% among 190,000. activation, % at 2 µM. SH-SY5Y APP 5'UTR luciferase reporter, luminescence; zero percent = DMSO vehicle wells;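 active = activation above a set limit, based on mean plus 3 SD of controls, cut at about 140% in these data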
STAT3 inh = reduces IL-6 driven STAT3 reporter signal | U3A cells, IL-6 STAT3-luciferase reporter, luminescence; host cell line lacks STAT1 | inhibition, % at 5.5 µM | hit rate 0.89% among 190,000;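 active = inhibition above the mean inhibition across all screened compounds plus 3 SD, cut at about 44% in these data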;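 also: 0% = DMSO only wells and 100% = 100 µM nifuroxazide control wells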
STAT1 inh = STAT1 signaling inhibition | NIH 3T3 STAT1-luciferase reporter, IFN-gamma, luminescence | inhibition, % at 5.5 µM | hit rate 0.35% among 200,000 | AID 920;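 active = inhibition above a set limit, the mean inhibition across all tested compounds plus 3 SD, cut at about 34% in these data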;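 also: 0% = IFN-gamma with DMSO and 100% = IFN-gamma with 300 µM nifuroxazide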
STAT1 act-1 = STAT1 signaling activation; NIH 3T3 STAT1-luciferase reporter, IFN-gamma, luminescence; 100% = IFN-gamma alone, no compound; activation (% of control), % at 5.5 µM; hit rate 2.6% among 200,000; AID 932;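 active = activation above the screen-wide mean activation plus 3 SD, cut at about 130% in these data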;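 also: raw ratio to IFN-gamma control signal so 100% means no change and 0% no light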
STAT3 act-1 = activators of IL-6 induced STAT3 signaling; hit rate 0.91% among 190,000; U3A cells, IL-6 STAT3-luciferase reporter, luminescence; 100% = signal with IL-6 EC80 alone; activation (% of control), % at 5.6 µM; AID 871;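 active = activation above the screen-wide mean of compound activation plus 3 SD, cut at about 130% in these data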;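 also: 0% = background luminescence of wells with medium and substrate only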
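Material: human U3A cells carrying STAT3-luciferase construct. Measured by: reporter luminescence signal. Timing: compound 1 h, then IL-6 6 h at 37 °C.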
NF-kB expr up = raises NF-kB expression in human neuronal cells. NF-kB reporter expression; active compounds read high. fold change at 12.5 µM. hit rate 1.6% among 190,000. AID 1239; in the data active = fold change above about 3.3
STAT3 act-2 = STAT3 activation, confirmation assay; shares compounds with STAT3 act-1; U3A STAT3-luciferase reporter, IL-6 potentiation, luminescence; U3A cells lack STAT1; 100 means same as IL-6 alone; potentiation (% of control), % at 5.7 µM; hit rate 64% among 1,200;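 active = percent activation of the STAT3 luciferase reporter above a set limit taken from the earlier primary screen, cut at about 130% in these data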;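 also: 0% = background signal of medium plus substrate and 100% = median of IL-6 with DMSO wells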
NFkB act STAT3ct = activates NF-kappaB, counter-screen to STAT3 activators; shares compounds with STAT3 act-1; human cells, NF-kappaB reporter activation; activation (% of control), % at 5.7 µM; hit rate 11% among 1,200; in the data active = activation above about 120%;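 also: reporter induced by TNF-alpha stimulation; 100% = median of stimulated DMSO wells and 0% = no signal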
STAT1 act-2 = activates STAT1, counter-screen to STAT3 activators; shares compounds with STAT3 act-1; NIH 3T3 STAT1-luciferase reporter, IFN-gamma, luminescence; activation (% of control), % at 5.7 µM; hit rate 13% among 1,200; AID 1318;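 active = activation above the solvent-only control well mean plus 3 SD, set per screening run, cut at about 120% in these data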;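 also: 100% = IFN-gamma with DMSO median signal so 100% means no change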
* marks the source's active call; other numbers are inactive results; x = no result shown. An excerpt weighted towards active compounds, which were near 4.9% of everything screened.

SMILES | APP 5'UTR act | STAT3 inh | STAT1 inh | STAT1 act-1 | STAT3 act-1 | NF-kB expr up | STAT3 act-2 | NFkB act STAT3ct | STAT1 act-2
Cn1c(-c2c(N)n(CCCc3ccccc3)c3nc4ccccc4nc23)nc2ccccc21 | 9.1 | -54.4 | 6.6 | 94.0 | 151.7* | 0.88 | 136.2* | 96.6 | 96.0
COC(=O)c1[nH]c2ccccc2c1NC(=O)Oc1ccccc1 | 10.9 | -57.7 | 2.9 | 97.3 | 158.6* | 1.16 | 160.2* | 111.2 | 114.8
Cc1ccc(-c2nc(N)n(C(=O)c3cccs3)n2)cc1 | 18.4 | -39.0 | 6.6 | 92.3 | 147.9* | 0.82 | 127.9 | 99.9 | 89.2
Cn1c(C(=O)N2CCN(c3nc4ccccc4s3)CC2)cc2sccc21 | -1.4 | 29.0 | 1.5 | 98.6 | 82.2 | 1.1 | x | x | x
COC(=O)CCC(=O)Nc1sc(C)c(C)c1C(N)=O | -9.0 | 5.4 | -1.4 | 100.2 | 100.8 | 1.18 | x | x | x
Cc1nonc1CC(=O)N1CCc2c([nH]c3ccccc23)C1c1ccccc1F (stereo not drawn) | -8.2 | -50.5 | -11.0 | 108.6 | 149.0* | 0.99 | 142.5* | 104.7 | 93.2
CC1=NC(=O)C(N=Nc2ccccc2)N1c1ccccc1 (stereo not drawn) | 51.1 | -71.4 | -30.2 | 121.0 | 163.0* | 4.38* | 161.9* | 125.4* | 160.3*
Clc1ccc(-n2nnnc2-c2ccccc2)cc1Cl | -11.7 | 9.4 | -4.8 | 105.8 | 95.8 | 0.99 | x | x | x
O=C(O)c1cc(-c2c[nH]c3ccccc23)nc2ccc3ccccc3c12 | 11.2 | -48.7 | 10.6 | 88.9 | 141.9* | 1.25 | 163.4* | 111.9 | 99.6
COc1ccc(NC(=O)CCCc2c[nH]c3ccccc23)cc1OC | -15.4 | -4.6 | -10.9 | 110.4 | 102.4 | 1.24 | x | x | x
CC(=O)N1CC2(NC(=O)c3ccccc3N2)c2ccccc21 (stereo not drawn) | 8.0 | x | 1.0 | 97.9 | x | 1.09 | x | x | x
CCOC(=O)c1[nH]c2ccccc2c1NC(=O)C(CC)CC | -1.9 | 9.4 | -1.6 | 101.5 | 96.2 | 1.03 | x | x | x
CN(CC(=O)Nc1nc2ccccc2s1)S(=O)(=O)c1ccc(Cl)cc1 | 0.5 | -60.4 | -6.5 | 106.0 | 156.2* | 0.97 | 130.0 | 99.5 | 100.6
CCOc1ccccc1C1C2=C(COC2=O)Nc2cc3c(cc21)OCO3 (stereo not drawn) | -95.8 | -30.8 | -11.3 | 109.4 | 141.2* | 3.34* | 103.4 | 131.2* | 94.5
O=C(Oc1c(Cl)cc(Cl)c2ccccc12)N1CCCC1 | -10.5 | -43.6 | 9.7 | 91.1 | 143.2* | 0.87 | 150.9* | 112.2 | 106.8
CC1CCCN(C(=O)c2cc3c(-c4ccc(Cl)cc4)nn(C)c3s2)C1 (stereo not drawn) | -3.2 | -18.0 | -1.4 | 101.2 | 119.4 | 0.98 | x | x | x
CCc1ccc(/C=N/NC(=O)c2cc(-c3ccncc3)nc3ccccc23)s1 | -91.2 | -28.2 | -12.8 | 111.5 | 124.2 | 1.76 | x | x | x
CCOc1ccc2nc3sc(C(=O)N4CCN(C)CC4)c(N)c3cc2c1 | -7.6 | 17.7 | -11.5 | 110.5 | 92.2 | 0.87 | x | x | x
S=C(Nc1ccc(Cl)cc1)Nc1cccc2cnccc12 | -16.2 | -48.6 | 8.6 | 92.2 | 146.6* | 0.99 | 143.7* | 97.4 | 100.4
Cc1ccc(NCC(=O)N/N=C/c2cc3ccccc3nc2Cl)cc1 | 7.1 | -90.0 | 8.7 | 92.2 | 177.6* | 1.12 | 171.4* | 113.2 | 107.4
O=C(CNCCO)N1CCc2ccccc21 | -8.7 | -12.2 | 1.4 | 98.8 | 112.7 | 1.17 | x | x | x
Cc1cc(C)c(NC(=O)CSc2nnc(SCC(=O)Nc3c(C)cc(C)cc3C)n2N)c(C)c1 | 8.3 | -4.8 | 2.1 | 98.0 | 101.4 | 1.15 | x | x | x
Cc1cc(C(=O)CSc2nnnn2C)c(C)n1CCc1ccc(F)cc1 | -6.1 | 7.4 | -3.1 | 102.8 | 100.3 | 1.63 | x | x | x
Oc1ccc(Br)cc1-c1cc(-c2ccccc2)n[nH]1 | -2.7 | -45.6 | -4.1 | 103.9 | 141.1* | 1.13 | 125.4 | 103.6 | 101.3
O=C1CC(c2ccccc2Cl)=NN(c2ncnc3ccccc23)C1=O | 11.2 | -59.6 | -9.5 | 106.2 | 147.9* | 0.99 | 145.6* | 109.3 | 110.5
SMILES | APP 5'UTR act | STAT3 inh | STAT1 inh | STAT1 act-1 | STAT3 act-1 | NF-kB expr up | STAT3 act-2 | NFkB act STAT3ct | STAT1 act-2
Cc1ccccc1C1c2[nH]c3ccccc3c2CCN1CCCn1cccn1 (stereo not drawn) | -16.4 | -50.6 | 6.5 | 92.2 | 151.6* | 0.96 | 148.0* | 103.8 | 89.7
O=C(NCC1CCCN(Cc2ccccc2F)C1)c1cccc(C(F)(F)F)c1 (stereo not drawn) | 17.9 | 1.7 | 10.8 | 88.9 | 102.3 | 0.76 | x | x | x
COc1ccccc1-c1cc(C(=O)N/N=C/c2cccs2)c2ccccc2n1 | -12.8 | -49.2 | 0.4 | 99.7 | 138.7* | 1.15 | 137.9* | 105.3 | 96.5
CCCc1cc2c(=O)c(-c3nc4ccccc4s3)c(COCC(=O)O)oc2cc1O | 49.2 | -57.5 | 2.4 | 96.7 | 151.2* | 1.36 | 146.5* | 115.9 | 104.5
Cc1ccc(Cl)cc1N1CCN(C(=O)Cc2c(C(=O)O)[nH]c3ccccc23)CC1 | -9.1 | -45.0 | 8.3 | 92.4 | 138.1* | 1.05 | 123.1 | 105.9 | 92.7
Cc1ccc(NP(=O)(c2ccc(N(C)C)cc2NC(=O)c2cccs2)N2CCOCC2)cc1 (stereo not drawn) | 12.5 | -53.3 | 1.1 | 99.0 | 138.9* | 1.2 | 135.1* | 100.9 | 101.1
NC(=S)Nc1cnc2ccccc2c1 | 32.8 | -1.3 | -4.8 | 104.4 | 105.4 | 1.41 | x | x | x
COc1ccc(C2CC3(CC(C)(C)NC(=S)N3)Oc3cc(O)cc(C)c32)cc1 (stereo not drawn) | 9.8 | -329.5 | -6.0 | 105.4 | 362.9* | 0.99 | 267.6* | 109.8 | 106.0
Cc1ccc(N2CC(C(=O)Nc3c(C)n(C)n(-c4ccccc4)c3=O)CC2=O)cc1 (stereo not drawn) | 9.2 | -3.2 | 0.1 | 99.8 | 107.1 | 0.92 | x | x | x
COc1ccccc1NC(=O)c1csc2c1CCC(C)C2 (stereo not drawn) | -3.1 | 17.9 | -1.2 | 99.6 | 86.7 | 1.47 | x | x | x
COC(=O)/C(=C/Nc1cccc2ccccc12)[N+](=O)[O-] | 5.2 | -76.9 | 10.6 | 90.3 | 173.1* | 1.23 | 134.8* | 108.3 | 99.3
Cc1cccc(C(=O)OCc2cncs2)c1 | 1.9 | 8.8 | -19.6 | 115.0 | 96.6 | 1.43 | x | x | x
CCCc1cc(=O)[nH]c(SCC(=O)c2c[nH]c3ccccc23)n1 | 14.4 | -36.1 | 8.6 | 92.2 | 143.0* | 1.17 | 123.0 | 101.7 | 104.3
CN1c2ccccc2C(C)(C)C12C=Nc1c(ccc3ccccc13)O2 (stereo not drawn) | 20.9 | -77.8 | 13.4 | 87.9 | 165.8* | 0.49 | 150.1* | 115.0 | 107.5
CN(C)CCn1c(NC(=O)c2ccc(Cl)cc2)nc2ccccc21 | x | -76.5 | -26.2 | 124.6 | 164.1* | 1.52 | 156.6* | 119.3 | 123.2*
